Experimental data taken from ChEMBL document CHEMBL4837242, “Discovery of Irbesartan Derivatives as BLT2 Agonists by Virtual Screening” (ACS Med Chem Lett, 2021).
Activity calls are given as the source filed them. No cut-off for these calls is given here.

Columns and labels:
[1] = target: T1, Leukotriene B4 receptor 2 (Homo sapiens, UniProt Q9NPC1); assay: Agonist activity at human BLT2 overexpressed in CHO-K1 cells assessed as accumulation of inositol monophosphate measured after 90 mins by HTRF assay; format: functional, cell-based
T1 sequence (Q9NPC1 whole entry): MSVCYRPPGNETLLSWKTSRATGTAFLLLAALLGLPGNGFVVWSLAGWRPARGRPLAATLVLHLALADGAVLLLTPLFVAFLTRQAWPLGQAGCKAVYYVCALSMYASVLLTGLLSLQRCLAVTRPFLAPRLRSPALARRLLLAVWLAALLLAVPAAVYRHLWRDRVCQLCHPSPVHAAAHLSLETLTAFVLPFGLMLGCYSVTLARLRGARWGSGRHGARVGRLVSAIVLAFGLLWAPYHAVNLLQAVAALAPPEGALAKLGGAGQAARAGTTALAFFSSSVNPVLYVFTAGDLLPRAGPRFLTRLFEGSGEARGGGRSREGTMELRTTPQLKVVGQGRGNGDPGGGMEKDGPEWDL

[2] = target: T2, Type-1 angiotensin II receptor (Homo sapiens, UniProt P30556); assay: Antagonist activity at human AT1 overexpressed in CHO-K1 cells in presence of 10 nM [Val5-angiotensin II measured after 90 mins by HTRF based IP-one assay; format: functional, cell-based
T2 sequence (P30556 whole entry): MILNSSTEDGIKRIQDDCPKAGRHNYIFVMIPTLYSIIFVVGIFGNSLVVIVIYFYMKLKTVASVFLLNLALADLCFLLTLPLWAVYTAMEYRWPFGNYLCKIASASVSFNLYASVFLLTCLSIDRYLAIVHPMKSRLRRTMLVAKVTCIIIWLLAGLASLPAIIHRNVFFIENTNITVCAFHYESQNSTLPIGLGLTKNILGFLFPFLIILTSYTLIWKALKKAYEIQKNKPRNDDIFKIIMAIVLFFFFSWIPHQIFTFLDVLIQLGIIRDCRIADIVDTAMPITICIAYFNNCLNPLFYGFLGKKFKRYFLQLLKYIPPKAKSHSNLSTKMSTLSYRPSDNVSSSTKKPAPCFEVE
In short: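 IP-One assay in antagonist mode, [Val⁵]-angiotensin II held constant at 10 nM; IP-1 accumulation read out. IC₅₀ with SEM from at least two runs (n = 2).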

[3] = (§1) Cytotoxicity against human HepG2 cells assessed as cell survival rate at 50 uM measured after 3 days by Celltiter-glo assay relative to control; format: cell-based; settings: HepG2 cells, read-out: Activity
In short: (§2)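 Hep-G2 cells exposed to 50 μM compound for 3 days; ATP content measured by CellTiter-Glo luminescence as an index of metabolic activity and survival; live rate expressed as percent of DMSO control.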

[4] = target: Leukotriene B4 receptor 1 (Homo sapiens) (UniProt Q15722); assay: Agonist activity at human BLT1 overexpressed in CHO-K1 cells assessed as accumulation of inositol monophosphate measured after 90 mins by HTRF assay; format: functional, cell-based
Chain of Leukotriene B4 receptor 1 (Homo sapiens) (Q15722 whole entry): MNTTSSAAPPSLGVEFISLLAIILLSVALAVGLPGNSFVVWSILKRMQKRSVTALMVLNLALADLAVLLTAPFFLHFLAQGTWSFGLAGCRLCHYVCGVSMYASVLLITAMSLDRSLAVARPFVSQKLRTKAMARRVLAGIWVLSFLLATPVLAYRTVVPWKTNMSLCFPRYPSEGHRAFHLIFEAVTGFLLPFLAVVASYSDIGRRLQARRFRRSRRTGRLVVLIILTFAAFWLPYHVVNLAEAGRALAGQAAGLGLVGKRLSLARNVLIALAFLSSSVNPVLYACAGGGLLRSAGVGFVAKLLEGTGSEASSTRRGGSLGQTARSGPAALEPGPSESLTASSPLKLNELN
In short: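 IP-One accumulation assay run in agonist mode, read-out inositol monophosphate as a measure of Gq activation; LTB₄ as reference agonist and positive control. EC₅₀ determinations done at least twice (n = 2).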

HCT-116 [5] = assay: Induction of cell proliferation in human HCT-116 cells at 0.03 uM measured after 24 hrs by celltiter blue reagent based fluorescent assay; format: functional
In short: (§3)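 HCT116 seeded at 5 × 10³ cells/well, grown 72 h, then treated 24 h with compound alone or with BLT2 antagonist Ly255283 (1 μM); CellTiterBlue added for the final 4 h, resorufin fluorescence read. Mean ± SEM, n = 3.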

HepG2 = assay: as §1; format: cell-based; settings: hepg2, 72 h, 50 µM; in short: as §2
HCT-116 [6] = assay: Induction of cell proliferation in human HCT-116 cells at 0.1 to 1 uM measured after 24 hrs by celltiter blue reagent based fluorescent assay; format: functional; in short: as §3

Structure (SMILES): CCCCC(=O)N(Cc1ccc(-c2ccccc2-c2nnn[nH]2)cc1)[C@H](C(=O)O)C(C)C
- EC50 ([1]; read-out: EC50): 16000 nM

Structure (SMILES): CCOc1nc2cccc(C(=O)O)c2n1Cc1ccc(-c2ccccc2-c2noc(=O)[nH]2)cc1 [AZILSARTAN]
- EC50 ([1]; cho-k1): Not Active

Structure (SMILES): CSc1ccc(C(=O)/C=C/c2cc(C)c(OC(C)(C)C(=O)O)c(C)c2)cc1 [ELAFIBRANOR]
- EC50 ([1]; cho-k1): Not Active

Structure (SMILES): O=C(O)c1ccccc1-c1ccc(CN2C(=O)C3(CCCC3)N=C2Cc2ccccc2)cc1
- IC50 ([2]; read-out: IC50): 8650 nM
- viability at 72 h, 50 µM [3]: 79%

Structure (SMILES): O=C(O)COc1ccc(C(=O)c2cccs2)c(Cl)c1Cl
- EC50 ([1]; cho-k1): Not Active

Structure (SMILES): CCCC[C@@H]1N(Cc2ccc(-c3ccccc3-c3nnn[nH]3)cc2)C(=O)[C@@H]2CCCN12
- EC50 ([1]; cho-k1): Not Active
- IC50 ([2]; read-out: IC50): 1010 nM
- Activity [4]: inactive
- viability at 72 h, 50 µM [3]: 89%

Structure (SMILES): CCCCC1=NC2(CCCCC2)C(=O)N1Cc1ccc(-c2ccccc2C(=O)O)cc1
- EC50 ([1]; read-out: EC50): 860 nM
- IC50 ([2]; read-out: IC50): 155 nM
- Activity [4]: inactive

Structure (SMILES): C[C@H](CCC(=O)O)[C@H]1CC[C@H]2[C@@H]3[C@H](O)C[C@@H]4C[C@H](O)CC[C@]4(C)[C@H]3CC[C@]12C [CHENODIOL]
- EC50 ([1]; cho-k1): Not Active

Structure (SMILES): CCCCC1=NC2(CCCC2)C(=O)N1Cc1ccc(-c2ccccc2-c2nnn[nH]2)cc1 [IRBESARTAN]
- EC50 ([1]; read-out: EC50): 410 nM
- Activity [4]: inactive
- Activity (HCT-116 [5]): 88%

Structure (SMILES): O=C(O)c1ccccc1-c1ccc(CN2C(=O)C3(CCCC3)N=C2c2ccccc2)cc1
- EC50 ([1]; cho-k1): Not Active
- IC50 ([2]; read-out: IC50): > 10000 nM
- Activity [4]: inactive
- Activity (HepG2): Non-Toxic

Structure (SMILES): CCCCC1=NC2(CCCC2)C(=O)N1Cc1ccc(-c2ccccc2C(=O)O)cc1
- IC50 ([2]; read-out: IC50): 190 nM

Structure (SMILES): CCCCC1NC(C)(C)C(=O)N1Cc1ccc(-c2ccccc2-c2nnn[nH]2)cc1 (stereo not given)
- IC50 ([2]; read-out: IC50): 390 nM
- viability at 72 h, 50 µM [3]: 77%

Structure (SMILES): O=C(O)Cn1c2c(c3cc(F)ccc31)CN(C(=O)c1cccc3ccccc13)CC2 [SETIPIPRANT]
- EC50 ([1]; cho-k1): Not Active

Structure (SMILES): CCOc1nc2cccc(C(=O)O)c2n1Cc1ccc(-c2ccccc2-c2nnn[nH]2)cc1
- EC50 ([1]; read-out: EC50): 15000 nM

Structure (SMILES): CCCCC1=NC(C)(C(C)C)C(=O)N1Cc1ccc(-c2ccccc2-c2nnn[nH]2)cc1 (stereo not given)
- EC50 ([1]; read-out: EC50): 67.6 nM
- IC50 ([2]; read-out: IC50): 15 nM
- Activity [4]: inactive
- Activity (HepG2): Non-Toxic
- Activity (HCT-116 [5]): Active

Structure (SMILES): CCCCC(=O)N(Cc1ccc(-c2ccccc2C(=O)O)cc1)c1ccccc1
- Activity (HCT-116 [5]): Active

Structure (SMILES): CCCC[C@H]1N(Cc2ccc(-c3ccccc3-c3nnn[nH]3)cc2)C(=O)[C@H]2CCCN21
- EC50 ([1]; read-out: EC50): 7500 nM
- IC50 ([2]; read-out: IC50): 10000 nM
- Activity [4]: inactive
- viability at 72 h, 50 µM [3]: 88%

Structure (SMILES): CCCCC1(C2CCCC2)Cc2cc(OCCCC(=O)O)c(Cl)c(Cl)c2C1=O (stereo not given)
- EC50 ([1]; cho-k1): Not Active

Structure (SMILES): CCc1cc(C(C)=O)c(O)cc1OCCCCCC(C)(C)c1nn[nH]n1
- Activity (HCT-116 [6]): inactive

Structure (SMILES): CC(C(=O)O)c1ccc2c(c1)CC(=O)c1ccccc1S2 (stereo not given) [ZALTOPROFEN]
- EC50 ([1]; cho-k1): Not Active

Structure (SMILES): CCCCC1=NC(C)(C)C(=O)N1Cc1ccc(-c2ccccc2-c2nnn[nH]2)cc1
- EC50 ([1]; read-out: EC50): 8140 nM
- IC50 ([2]; read-out: IC50): 32 nM
- Activity [4]: inactive
- viability at 72 h, 50 µM [3]: 56%

Structure (SMILES): CCCCC1NC(=O)C2(CCCC2)N1Cc1ccc(-c2ccccc2C(=O)O)cc1 (stereo not given)
- EC50 ([1]; read-out: EC50): 24200 nM
- IC50 ([2]; read-out: IC50): 7750 nM
- Activity [4]: inactive
- Activity (HepG2): Non-Toxic

Structure (SMILES): CCCCC1=NC(C)(c2ccccc2)C(=O)N1Cc1ccc(-c2ccccc2-c2nnn[nH]2)cc1 (stereo not given)
- EC50 ([1]; read-out: EC50): 550 nM
- IC50 ([2]; read-out: IC50): 25 nM
- Activity [4]: inactive
- viability at 72 h, 50 µM [3]: 56%

Structure (SMILES): O=C(O)c1ccccc1-c1ccc(CN2C(=O)C3(CCCC3)N=C2CCc2ccccc2)cc1
- EC50 ([1]; cho-k1): Not Active
- IC50 ([2]; cho-k1): Not Active
- Activity [4]: inactive
- Activity (HepG2): Non-Toxic
